The list is not random: actives were taken first. Their share in the collection is about 5%.
CSC inhib = cancer stem cell viability inhibitors, primary screen, luminescence | cancer stem cell-like cells viability | inhibition, % at 7.5 µM | 300,000 tested, 1.1% active | AID 2717, 2010; in the data active = inhibition above about 75%; tested in HMLE shEcad cells
CHOP UPR activ = activators of apoptotic CHOP UPR arm, primary screen, cell-based, CHO-CHOP luciferase reporter, luminescence, uHTS; UPR activation; percent of tunicamycin response over DMSO baseline; activation, % at 10 µM; 330,000 tested, 0.34% active; AID 449763, 2010;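 active = at 10 µM dose, activation of 40% or more, normalized to positive control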;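 note: 100% = tunicamycin at 10 µg/mL and 0% = DMSO alone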
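Dosing – one dose, 10 µM in 0.5% DMSO · System – CHO-CHOP cells, stable luciferase reporter of PERK-eIF2a-CHOP signalling · Input – 500 cells/well · Control set – tunicamycin 10 µg/mL final as positive, DMSO-only wells as negative · Timing – 6 h compound treatment, 37 °C · Measure – % activation vs tunicamycin · Technique – luminescence read with Steady-Glo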
Beta apoptosis = inhibitors of cytokine-induced beta cell apoptosis, primary screen, luminescence | INS-1E cytokine-induced death, ATP luminescence, 48 h; percent of positive-control rescue, neutral wells zero | protection from apoptosis, % (test concentration not listed) | 300,000 tested, 0.8% active;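 active = Every replicate reaches about 75%, or at least half do and their mean reaches it too, limit read from the data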;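 note: 0% = cytokine-treated negative control wells and 100% = positive control rescue; higher means more ATP so stronger rescue from cytokine killing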
T cruzi repl = inhibitors of intracellular T. cruzi growth, primary screen, luminescence, NIH3T3 host cells; AID 1885, 2009; inhibition, % (test concentration not listed); 300,000 tested, 1.4% active; T. cruzi beta-gal in NIH3T3, 90 h;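 active = mean inhibition across valid replicates above about 55%, limit read from the data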;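 note: signal also drops with host cell toxicity which is not excluded here; 0% = plate median of DMSO wells and 100% = zero luminescence signal; higher percent means less beta-gal luminescence so fewer parasites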
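assay system = mouse NIH/3T3 fibroblasts infected with β-gal-expressing T. cruzi Tulahuen C4 | input = 5,000 NIH/3T3 host cells per well | buffer or medium = DMEM plus 2% FBS | timing = 3 h host attachment, then at least 90 h co-culture | measured by = GalScreen luminescence, 60 min | evaluation = luminescence reflecting intracellular parasite burden, expressed as percent inhibition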
UPR XBP1 act = activators of adaptive XBP1 UPR arm, primary screen, cell-based, CHO-XBP1 luciferase reporter, luminescence, uHTS; IRE1-XBP1 UPR activation; percent of tunicamycin response, DMSO as zero; 330,000 tested, 0.33% active; activation, % at 20 µM; AID 463104, 2010;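 active = versus positive control, 20 µM dose yields 30% or more activation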;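 note: 100% = tunicamycin at 10 µg/mL and 0% = DMSO only wells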
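Material: CHO-XBP1 cells stably carrying IRE1-XBP1-driven luciferase reporter | Medium: F12 with 10% serum | Compound dosing: 20 µM single concentration, DMSO 1% | Incubation: Overnight seeding at 37 °C, 6 h compound treatment at 37 °C | Detection: Steady-Glo luminescence read | Read-out basis: % activation of reporter signal versus tunicamycin and DMSO controls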
Mdm2 MdmX PPI = inhibitors of human Mdm2-MdmX association, primary screen, cell-based, luminescence, split luciferase, SaOS-2, uHTS; Protein Mdm4 (Homo sapiens) + E3 ubiquitin-protein ligase Mdm2 (Homo sapiens), …; SaOS-2 split-luciferase Mdm2/MdmX complementation; AID 485346, 2010; inhibition, % at 8 µM; 330,000 tested, 3% active;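 active = inhibition of at least 50% at 8 µM in the primary screen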
Target sequence (O15151 whole entry, looked up): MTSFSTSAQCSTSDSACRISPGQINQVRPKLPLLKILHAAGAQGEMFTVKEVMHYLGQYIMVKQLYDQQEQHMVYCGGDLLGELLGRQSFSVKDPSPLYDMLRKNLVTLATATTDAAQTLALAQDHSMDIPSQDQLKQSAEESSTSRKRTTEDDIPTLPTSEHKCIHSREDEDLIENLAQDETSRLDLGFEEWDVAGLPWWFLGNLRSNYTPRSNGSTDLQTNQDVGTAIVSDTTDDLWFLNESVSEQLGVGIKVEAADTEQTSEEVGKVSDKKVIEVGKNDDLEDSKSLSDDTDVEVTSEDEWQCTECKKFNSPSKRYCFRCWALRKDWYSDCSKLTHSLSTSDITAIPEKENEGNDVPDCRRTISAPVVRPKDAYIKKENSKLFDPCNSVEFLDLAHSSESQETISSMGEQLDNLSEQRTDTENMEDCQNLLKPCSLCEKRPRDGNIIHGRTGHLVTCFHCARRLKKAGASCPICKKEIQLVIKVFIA
Target sequence (Q00987 whole entry, looked up): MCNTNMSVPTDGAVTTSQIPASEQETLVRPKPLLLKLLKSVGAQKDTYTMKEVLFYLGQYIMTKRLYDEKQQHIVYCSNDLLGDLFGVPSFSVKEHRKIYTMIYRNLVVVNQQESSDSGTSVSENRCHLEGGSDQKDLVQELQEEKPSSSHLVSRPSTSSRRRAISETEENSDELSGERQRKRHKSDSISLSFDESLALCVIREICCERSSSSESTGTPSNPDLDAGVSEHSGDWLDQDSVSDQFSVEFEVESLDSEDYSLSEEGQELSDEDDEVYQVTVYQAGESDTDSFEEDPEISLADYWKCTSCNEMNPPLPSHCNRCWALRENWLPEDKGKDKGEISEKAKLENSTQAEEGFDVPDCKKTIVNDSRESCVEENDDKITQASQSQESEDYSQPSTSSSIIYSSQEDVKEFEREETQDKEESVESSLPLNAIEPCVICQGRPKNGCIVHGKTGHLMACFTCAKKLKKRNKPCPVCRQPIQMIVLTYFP
UPR CHOP confirm = activators of apoptotic CHOP UPR arm, confirmation, cell-based, CHO-CHOP luciferase reporter, single concentration | shares compounds with CHOP UPR activ | CHO-CHOP cells, CHOP-luciferase reporter luminescence; percent of tunicamycin response, DMSO as zero | activation, % at 10 µM | 1,000 tested, 64% active; in the data active = activation above about 33%;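 note: 0% = DMSO wells and 100% = tunicamycin 10 µg/mL wells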
The depositor's hits bear a star; ? = inconclusive; nt = not tested or not shown.

SMILES	CSC inhib	CHOP UPR activ	Beta apoptosis	T cruzi repl	UPR XBP1 act	Mdm2 MdmX PPI	UPR CHOP confirm
CS(=O)(=O)N(CCCC(=O)N1CCCCCC1)c1cccc(Cl)c1	-8.0	-0.5	0.2	-0.4	-4.4	12.9	nt
Cc1c(N(C)C(=O)COc2ccc3ccccc3c2)c(=O)n(-c2ccccc2)n1C	8.2	-0.4	0.0	-17.8	7.6	-35.1	nt
CC(NC(=O)CNC(=O)c1sc2ccccc2c1Cl)c1ccc(S(N)(=O)=O)cc1 (stereo not drawn)	4.8	0.9	-3.0	?	1.0	18.2	nt
CCc1ccc(NC(=O)c2ccccc2NC(=O)C2CCCO2)cc1 (stereo not drawn)	-7.6	14.8	8.5	-2.2	2.8	-33.6	nt
CN=C(C)/C(C(=O)OC)=C(/O)c1ccc(Cl)cc1Cl	-5.1	-1.6	nt	-7.6	1.2	1.5	nt
Cc1ccc2nc(SCC(=O)c3c(N)n(C4CC4)c(=O)[nH]c3=O)[nH]c2c1	nt	-0.3	nt	nt	0.2	6.6	nt
O=C1Nc2ccccc2/C1=C\C(=O)c1ccccc1	15.3	98.3*	-3.7	-12.4	12.6	36.8	236.9*
N#C/C(=C/c1ccc(N2CCCCCC2)o1)c1ccc(F)cc1	-10.2	98.4*	35.9	58.1*	0.4	46.6	21.9
COc1cc(CNc2ccc3[nH]c(=O)[nH]c3c2)cc(Br)c1OCc1ccccc1F	10.6	83.4*	-8.7	23.9	2.3	3.4	46.3*
O=C(NCCc1ccc(F)cc1)c1coc(=O)c(Br)c1	43.4	125.2*	-4.1	-0.5	-7.7	42.4	87.9*
COc1cc(/C=N/NC(N)=S)cc(Br)c1OCc1ccccc1F	-30.3	51.5*	22.3	38.9	25.7	44.1	11.6
O=C(CCS(=O)(=O)c1ccccc1)N(CCCN1CCOCC1)c1nc2ccc(F)cc2s1	61.6	56.5*	10.6	63.0*	-7.3	44.7	21.1
O=C(COc1ccccc1Cl)Nc1ccc2c(c1)OCCO2	-3.6	7.4	-0.9	-1.8	0.4	-105.9	nt
NC(=O)c1oc2ccccc2c1NC(=O)c1ccc(F)cc1	-8.2	1.5	-3.5	-12.1	1.7	-15.0	nt
O=C1COc2ccc(C(=O)CCl)cc2N1	-5.7	148.4*	-11.6	-15.4	-6.0	19.0	-6.7
CC(C)(C)C1=CC(=O)C(=O)C(C(C)(C)C)=C1	62.5	144.3*	-0.1	73.8*	0.2	18.4	326.4*
CCOC(=O)c1cnc(-n2nc(C)cc2C)nc1NC(C)c1ccccc1 (stereo not drawn)	nt	73.1*	88.3*	60.1*	29.6	23.0	29.1
NC(=O)c1cccc(NC(=O)CCCCC(=O)Nc2cccc(C(N)=O)c2)c1	-14.0	41.0*	-5.5	-9.2	-0.1	12.7	1.4
O=C(COC(=O)c1ccc(S(=O)(=O)NCc2ccco2)cc1)Nc1ccc(Cl)cn1	-8.8	-1.1	-15.1	-15.7	-0.2	3.8	nt
Cc1cc(N2CCC(C)CC2)nc(-n2nc(C)cc2C)n1	-8.7	86.5*	63.7	26.8	3.0	16.0	13.8
CC1=CC(=O)C(C(C)C)=C/C1=N/OC(=O)c1cccc([N+](=O)[O-])c1	14.9	73.4*	-14.3	-18.3	-6.8	29.3	48.2*
CCC(=O)NC(Nc1nc(C)cs1)(C(=O)OC)C(F)(F)F (stereo not drawn)	-10.5	2.7	4.5	-7.5	-2.5	13.4	nt
Cc1ccc(S(=O)(=O)N(C(=O)c2ccncc2)c2ccc(OC(=O)c3ccncc3)c3ccccc23)c(C)c1	18.1	58.7*	-28.8	nt	-2.8	32.0	113.2*
O=C(O)CCNC(=O)c1ccc(N=Nc2ccc(O)c(C(=O)O)c2)cc1	nt	0.8	nt	10.7	-5.4	0.8	nt
S=C1SCN(Cc2ccccn2)CN1Cc1ccco1	6.3	101.5*	-10.9	nt	2.0	42.9	50.1*
SMILES	CSC inhib	CHOP UPR activ	Beta apoptosis	T cruzi repl	UPR XBP1 act	Mdm2 MdmX PPI	UPR CHOP confirm
Cc1nc(SCC(=O)N2CCCC2=O)nc(C)c1C	2.6	0.9	-1.7	nt	-1.3	-1.5	nt
CCOC(=O)c1cnc(-n2nc(C)cc2C)nc1NCc1ccccc1	18.4	73.7*	98.8*	61.6*	19.2	17.4	25.3
O=C(CN1CCN(Cc2ccccc2)CC1)Nc1ccc(Cl)cc1	10.8	0.0	-2.6	0.0	-5.5	-35.3	nt
CC(C)NC(=S)N/N=C/c1ccc2c(c1)OCCO2	5.8	3.2	2.6	1.8	7.1	13.4	nt
O=C(CN1CCC(n2nnc3cc(F)ccc32)CC1)NCCc1nc2ccccc2[nH]1	-4.7	-1.8	0.6	-3.1	-2.9	-13.0	nt
O=C(Nc1cccc(S(=O)(=O)N2CCCCC2)c1)c1ccc([N+](=O)[O-])o1	77.7*	54.9*	-10.6	40.3	2.3	30.3	38.5*
CCCc1nnc(NC(=O)CCC(=O)N2CCN(Cc3ccc(Cl)cc3)CC2)s1	-10.5	0.2	-4.0	38.6	-7.4	12.1	nt
Cn1nnc2c[n+](CC(=O)c3ccc(Cl)cc3)cc(Br)c21	15.9	9.1	-6.8	8.4	4.9	47.7	nt
Cc1ccc(-c2nnc(SCC(=O)NCCN3C(=O)CSC3=O)n2C)cc1	nt	0.0	-0.1	nt	1.4	-53.8	nt
C[C@@H](NC(=O)c1coc(=O)c(Br)c1)c1ccccc1	7.4	115.1*	19.9	-15.5	-9.4	41.7	96.8*
CC(=O)NCc1ccc(C(=O)CCl)cc1	-1.4	112.9*	-33.3	61.4*	-2.7	-3.5	-10.2
COc1ccc(C(=O)CCS(=O)(=O)c2ccc(F)cc2)cc1OC	17.9	44.0*	-16.3	-27.8	-8.8	19.1	11.4
O=[N+]([O-])c1ccc(/C=N/Nc2nc(-c3ccccc3)c3cc(Br)ccc3n2)o1	-3.8	4.3	-0.3	?	-1.0	33.7	nt
CC(C)(C)c1cnnn1-c1ccc(C(=O)CCl)cc1	-10.8	55.6*	-11.9	-8.6	-4.7	48.4	-10.9
C=CCn1c(SCC(=O)c2ccc(O)c(O)c2)nnc1-c1cccc(Cl)c1	25.6	64.0*	-3.9	nt	11.3	15.5	3.0
N#CCCCCn1ccc(NC(=O)c2ccc(Cl)cc2O)n1	-9.9	-0.3	nt	-8.9	2.0	27.2	nt
